Bioassay records from PubChem BioAssay.
M18AAP inhibitor – PfM18AAP enzyme inhibition; inhibition, % at 7.35 µM; recombinant PfM18AAP, H-Glu-NHMec fluorogenic cleavage; actives 1.2% (n = 290,000); AID 1822;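 active means inhibition above the campaign mean inhibition over all tested compounds plus 3 SD, cut at about 28% in these data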;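 further: 0% = plate median of test compound wells and 100% = 2 mM ZnCl2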
IMP-1 inh – inhibitors of Pseudomonas aeruginosa IMP-1 metallo-beta-lactamase | purified IMP-1, nitrocefin hydrolysis, epi-absorbance fluorescence | inhibition, % at 5.6 µM | actives 0.45% (n = 290,000) | AID 1556;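 active means inhibition above the mean plus 3 SD of all compounds in the same screening run, cut at about 4.5% in these data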;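 further: 0% = IMP-1 with DMSO and 100% = DMSO wells lacking enzyme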
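Material – recombinant IMP-1 enzyme, purified · Amount – IMP-1 0.2 nM before substrate addition · Medium – HEPES buffer pH 7.1 with ZnSO4 and Brij 35 · Timing – 25 °C, 15 min preincubation, 25 min reaction · Measured by – plate fluorescence quenching by hydrolysis product, ex 480/em 530 nm · Read-out – percent enzyme inhibition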
CTSL1 counter – cathepsin L1 inhibition, PFM18AAP counter-screen; recombinant F. hepatica cathepsin L1, Z-Leu-Arg-MCA fluorescence; inhibition, % at 5.96 µM; actives 0.49% (n = 300,000);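 active means inhibition above the mean of all tested compounds plus 3 SD, set per screening campaign, cut at about 17% in these data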;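 further: 0% = plate median of test compound wells and 100% = 1 µM Z-Phe-Ala-diazomethylketone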
VIM-2 inhibitor – inhibitors of Pseudomonas aeruginosa VIM-2 metallo-beta-lactamase | purified VIM-2, nitrocefin hydrolysis, epi-absorbance fluorescence | inhibition, % at 5.6 µM | actives 0.89% (n = 290,000) | AID 1527;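 active means inhibition above the mean of all tested compounds plus 3 SD, cutoff set per screening run, cut at about 7.5% in these data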;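 further: red hydrolysis product quenches plate fluorescence so inhibitors raise well fluorescence; 0% = enzyme with DMSO and 100% = DMSO without enzyme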
Active calls of the source: *; . = no result given. Hits are enriched below; roughly 2.7% of the tested compounds scored in any of these assays.

SMILES	M18AAP inhibitor	IMP-1 inh	CTSL1 counter	VIM-2 inhibitor
NCCNC(=O)Cn1c(=O)c2c3c(sc2n(Cc2ccccc2)c1=O)CCCC3	-18	-1	-1	8.2*
CSCC(C)N1CCC(N2CCC(C(=O)NCc3ccccn3)CC2)CC1 (stereo not given)	-9	1	-2	-1
CCCCCNC(=O)c1cn(CC)c2cc(N3CCN(C)CC3)c(F)cc2c1=O	-12	0	4	3
COc1ccc(CCNC(=O)c2cc3c(=O)n4cccc(C)c4nc3s2)cc1OC	0	0	2	10*
COCCn1c(=N)c(C(=O)NCCc2ccc(OC)cc2)cc2c(=O)n3cccc(C)c3nc21	-4	-3	0	1
COc1ccc(-c2nn3c(-c4ccncc4)nnc3s2)cc1OC	5	-3	.	10*
O=C(Nc1nc2ccccc2s1)C1CCN(S(=O)(=O)c2cc([N+](=O)[O-])ccc2Cl)CC1	28*	-2	2	-3
C=CCNc1nc(-c2ccc(O)c(C(N)=O)c2)cs1	8	0	-1	0
O=C(NCc1n[nH]c(=S)n1-c1ccc(Br)cc1)c1ccc(S(=O)(=O)N2CCOCC2)cc1	28*	-4	-2	-3
CNc1ccc(Br)cc(C(=O)/C=C/c2ccc3c(c2)OCO3)c1=O	28*	9.2*	2	6
CCNC(=O)COC(=O)c1ccc(-n2nc(C)cc2C)cc1	4	-2	-1	-2
O=C1C(Cl)=C(Nc2ccc3cn[nH]c3c2)C(=O)c2ccccc21	47*	-3	28*	5
O=C(COC(=O)C1CC2CCCC(C1)C2=O)NNC(=O)c1ccc([N+](=O)[O-])cc1 (stereo not given)	.	.	-12	.
O=C(O)CCC(=O)NNc1nc(-c2ccccc2)c2cc(Cl)ccc2n1	30*	-2	0	1
COc1ccc(-c2ncnc(C(F)(F)F)c2-c2csc(C)n2)c(O)c1	0	-2	18*	-1
C=CCc1c(C)[nH]c(=S)c(C#N)c1C	0	9.3*	1	1
COc1cc(/C=C2\N=C(c3ccccc3)OC2=O)ccc1OC(C)=O	1	0	-7	3
O=c1ccc2cc3ccoc3cc2o1	1	0	-4	-1
O=C(CC(CC(=O)c1ccccc1)c1ccccc1)c1ccccc1	5	-2	3	-3
COc1ccc(NC(=O)CSc2ccc3nnc(-c4ccccn4)n3n2)cc1OC	-1	-2	-4	-1
Nc1cccc2c1C(=O)N(C(=O)/C=C/c1cccc(Br)c1)C2=O	-12	4.8*	.	0
Cc1ccc2cc(CN(CCCN(C)C)C(=S)NCc3ccccc3)c(=O)[nH]c2c1C	3	-2	-7	9.8*
O=C(CNC(=O)c1ccccc1F)OC(C(=O)Nc1cc(C(F)(F)F)ccc1Cl)c1ccccc1 (stereo not given)	-12	-2	25*	0
COc1ccccc1C(=O)Nc1ccccc1SC(=O)c1ccccc1OC	31*	-3	-3	-3
CCOc1ccccc1N(C)C(=O)c1cc2c(=O)n(CC)c3ccccc3c2s1	-4	-1	4	-1
SMILES	M18AAP inhibitor	IMP-1 inh	CTSL1 counter	VIM-2 inhibitor
COc1ccc(N2CCN(C(=O)CCNS(=O)(=O)c3ccc(Br)s3)CC2)cc1	-10	-4	-12	-2
CCN1CCN(CC(=O)Nc2ccccc2)C(=O)C1=O	-1	4.6*	-2	5
CCOc1ccc(Br)cc1S(=O)(=O)NC(=O)c1ccccc1	3	-2	-4	-4
C1CC(CN2CCOCC2)CN(Cc2nc(CC3CC3)no2)C1 (stereo not given)	-5	-2	0	-3
Cc1ccccc1C(=O)NC1CCN(C(=O)NC2CCCCC2)CC1	-3	-2	1	0
CCC1(C)N(O)C(C)(C)C(c2ccc(F)cc2)=[N+]1[O-] (stereo not given)	29*	-5	-2	4
COC(=O)c1ccc2c(c1)SC1=C(CCCC1=O)N2	14	-2	1	-3
Cc1nc2ccccc2c2c1C(=O)N(Cc1cccnc1)C2=O	7	-3	4	11*
CCc1cc(=O)oc2cc(C)cc(OC(=O)c3ccco3)c12	7	-3	-2	11*
CC1=C(C(=O)OC(C)C)C(c2ccc3c(c2)OCO3)NC(=O)N1 (stereo not given)	7	-3	6	-1
O=C(Nc1nc2c(s1)CCCC2)Oc1ccccc1	3	-4	28*	-2
O=C(CCNS(=O)(=O)c1ccccc1)N1CCN(c2ccccc2F)CC1	-9	-2	-2	-3
Cc1cnc(NC(=O)Cc2ccc(C)c(C)c2)s1	2	8.7*	0	-4
Cc1cc(/C=C2\SC(=S)NC2=O)c(C)n1C1CC1	14	0	2	7.7*
CCOC(CNC(=O)c1cccn2c(=O)c3c(C)c(C)sc3nc12)OCC	-1	-2	3	10*
Cc1ccc(-c2n[nH]c(=S)n2/N=C/c2ccc(C)o2)cc1	18	-4	2	1
S=C(NCCNCc1ccccc1)NC1CCCCC1	-2	-4	19*	-2
CCc1nnc(NC(=O)CSc2nnc(-c3ccc(NS(=O)(=O)c4ccccc4)cc3)o2)s1	2	1	1	1
CCCCN(C)CCNC(=O)c1cc2c(=O)[nH]c3ccccc3c2n1C	9	-3	1	8.6*
CCCN(CCC)CCNC(=O)c1cc2c(=O)n(CC)c3ccccc3c2s1	0	-1	-3	10*
Cc1nc(-c2ccc(F)cc2)c(CC(=O)N2CCN(S(=O)(=O)c3cccc(F)c3)CC2)s1	.	.	2	.
CCOC(=O)c1oc2ccc(Br)cc2c1NC(=O)CN1CCN(C)CC1	4	4	0	9.8*
Cc1ncc(CO)c(/C=N/NC(=O)c2ccc(Br)cc2)c1O	12	-2	-1	-4
CN1CCN(CC(=O)Nc2c(C(=O)c3ccccc3)oc3ccccc23)CC1	1	-2	0	10*
O=C(COc1ccc2c3c(c(=O)oc2c1)CCC3)Nc1ccc(CCO)cc1	0	-4	0	6
SMILES	M18AAP inhibitor	IMP-1 inh	CTSL1 counter	VIM-2 inhibitor
N#CC1=C(N)Oc2ccc3ccc(O)cc3c2C1c1ccsc1 (stereo not given)	-3	17*	.	6
O=C(COc1cc2oc(=O)c3c(c2cc1Cl)CCC3)NCc1ccccn1	4	2	2	10*
Cc1ccccc1N1C(=O)C(Oc2ccc(Cl)cc2)C1CNC(C)(C)C (stereo not given)	2	-5	1	-5
Cc1ccc(S(=O)(=O)N2C(=O)CCC2C(=O)O/N=C(\N)c2cccc([N+](=O)[O-])c2)cc1 (stereo not given)	-13	-2	9	1
CCS(=O)(=O)c1nc(S(=O)(=O)c2ccc(Cl)cc2)c(N2CCOCC2)s1	-8	-2	3	0
Cc1ccc(NC(=O)CN(C)C(=O)CCC(=O)c2cccs2)cc1	1	8.9*	-3	-2
O=C(Nc1ccc(Br)cc1)C1C2C=CC3(O2)C1C(=O)N(CCN1CCCCC1)C3C(=O)NC1CCCCC1 (stereo not given)	2	-2	8	0
COc1ccc(-c2nc(-c3ccccc3)c(-c3cc([N+](=O)[O-])ccc3C)[nH]2)cc1O	-9	-4	1	-2
O=c1[nH]nc(CNc2ccc(C(F)(F)F)cc2)c2ccccc12	-3	-3	1	0
O=C(Cc1ccc(Cl)cc1)N/N=C/c1cccc(O)c1	4	-3	18*	-1
COc1ccc(OC)c(S(=O)(=O)Nc2cccc(O)c2)c1	.	.	-1	.
Cc1ccc(C(=O)NNC(=O)Cn2ccc(C(F)(F)F)n2)o1	.	.	3	.
O=C(O)C(=O)Cc1c[nH]c2ccccc12	12	4.5*	3	-1
